In one test the target is Vasopressin V2 receptor (Rattus norvegicus, UniProt Q00788). The test can be described thus: Inhibition of radioligand [3H]-AVP binding to the vasopressin V2 receptor in rat kidney tissue. An outline of the steps: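 [3H]AVP (80–90 Ci/mmol) at 2 nM competed on crude membranes from male rat kidney medulla (V2 sites). Equilibrium 30 min at 30 °C in 100 mM Tris-HCl, 5 mM MgCl2, 0.1% BSA, 50 μM PMSF, 50 μg/mL bacitracin, pH 8.0. Nonspecific binding with 10 μM unlabeled AVP. Glass-fiber filtration. IC50 by linear regression of % inhibition vs log concentration, seven concentrations.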

The target of the next test is T1, Oxytocin receptor (Rattus norvegicus, UniProt P70536).
T1 sequence (P70536 whole entry): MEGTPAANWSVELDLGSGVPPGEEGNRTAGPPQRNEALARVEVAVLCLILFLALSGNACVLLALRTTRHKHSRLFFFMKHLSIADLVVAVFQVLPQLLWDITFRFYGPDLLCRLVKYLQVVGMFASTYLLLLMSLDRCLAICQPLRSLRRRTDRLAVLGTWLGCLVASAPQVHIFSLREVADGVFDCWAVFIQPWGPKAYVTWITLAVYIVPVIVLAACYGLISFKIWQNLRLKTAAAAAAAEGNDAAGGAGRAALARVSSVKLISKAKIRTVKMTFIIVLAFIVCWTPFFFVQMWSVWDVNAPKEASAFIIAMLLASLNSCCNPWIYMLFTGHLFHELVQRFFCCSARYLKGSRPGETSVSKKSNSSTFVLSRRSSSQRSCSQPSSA
Nature of the test: Inhibition of radioligand [3H]oxytocin binding at the oxytocin (OT) receptor in rat uterine tissue. An outline of the steps: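 Uteri taken from rats given diethylstilbestrol dipropionate (0.3 mg/kg ip, 18–24 h before), crude membranes. 1 nM [3H]OT (30–60 Ci/mmol), equilibrium 60 min at 22 °C in 50 mM Tris-HCl, 5 mM MgCl2, 0.1% BSA, pH 7.4. Nonspecific binding with 1 mM unlabeled OT. Filtered on glass fiber. Initial single-concentration screen, then IC50 from seven concentrations by linear regression.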

The target in another test is Vasopressin V1 receptor (Rattus norvegicus, UniProt P48974+P30560). Nature of the test: Inhibition of radioligand [3H]AVP binding to the vasopressin V1 receptor in rat liver tissue. The gist of the method: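 Crude membranes from male rat liver (V1 sites) competed with 1 nM [3H]AVP (80–90 Ci/mmol). Equilibrium 30 min, 30 °C, buffer 100 mM Tris-HCl, 5 mM MgCl2, 0.1% BSA, 50 μM PMSF, 50 μg/mL bacitracin, pH 8.0. 10 μM unlabeled AVP for nonspecific binding. Filtration through glass-fiber filters. IC50 from linear regression over seven concentrations.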

Sequence of Vasopressin V2 receptor (Q00788 whole entry): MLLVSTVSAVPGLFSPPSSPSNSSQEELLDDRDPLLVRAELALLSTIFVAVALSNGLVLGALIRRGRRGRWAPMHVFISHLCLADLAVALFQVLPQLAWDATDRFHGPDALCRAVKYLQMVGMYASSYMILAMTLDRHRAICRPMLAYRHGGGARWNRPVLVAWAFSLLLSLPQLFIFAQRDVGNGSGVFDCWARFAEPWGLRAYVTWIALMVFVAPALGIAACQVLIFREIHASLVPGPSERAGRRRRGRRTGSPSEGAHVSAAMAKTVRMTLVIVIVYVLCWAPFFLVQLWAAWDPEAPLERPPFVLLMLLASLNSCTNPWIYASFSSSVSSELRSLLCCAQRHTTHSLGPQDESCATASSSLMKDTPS

`CC1(C)[C@@H]2CC[C@@]1(CS(=O)(=O)N1CCC3(C=Cc4ccccc43)CC1)[C@@](O)(CCNC(=O)Cc1c[nH]cn1)C2`: the values for the 50% inhibitory concentration (IC50) on Vasopressin V2 receptor, at Oxytocin receptor and at Vasopressin V1 receptor were greater than 3 µM, 0.09 µM and greater than 0.3 µM, respectively.
Taken in the same sequence, the figures for `CC1(C)[C@@H]2CC[C@@]1(CS(=O)(=O)N1CCC3(CCc4ccccc43)CC1)[C@@H](NC(=O)Cc1ccccc1)C2` were 46 µM, 0.25 µM and 2.7 µM.
As for `CC1(C)[C@@H]2CC[C@@]1(CS(=O)(=O)N1CCC3(C=Cc4ccccc43)CC1)[C@@](O)(CNC(=O)C(N)CCS(C)(=O)=O)C2` (some centres not stated), the half-inhibitory concentration (IC50) (usually the concentration needed to halve the response being measured) on Vasopressin V2 receptor worked out at 9.2 µM; on Oxytocin receptor, 0.11 µM; on Vasopressin V1 receptor, 3.7 µM.
For `CC1(C)[C@@H]2CC[C@@]1(CS(=O)(=O)N1CCC3(CCc4ccccc43)CC1)[C@@H](NC(N)=O)C2`, in that order: greater than 3 µM, 0.46 µM and greater than 3 µM.
Taken in the same sequence, the figures for `CC1(C)[C@@H]2CC[C@@]1(CS(=O)(=O)N1CCC3(C=Cc4ccccc43)CC1)[C@@](O)(CNC(=O)c1cccnc1)C2` were 6.8 µM, 0.1 µM and 1.5 µM.
Taken in the same sequence, the figures for `CC1(C)[C@@H]2CC[C@@]1(CS(=O)(=O)N1CCC3(CCc4ccccc43)CC1)[C@@H](NC(=O)CC1CCCNC1)C2` (some centres not stated) were 12 µM, 0.13 µM and 1.5 µM.
Take `CC(=O)NCC[C@@]1(O)C[C@H]2CC[C@]1(CS(=O)(=O)N1CCC3(C=Cc4ccccc43)CC1)C2(C)C`: the IC50 at Vasopressin V2 receptor came to 30 µM; at Oxytocin receptor it was 0.15 µM; on Vasopressin V1 receptor it was 2.7 µM.
Taken in the same sequence, the figures for `Cn1cncc1CC(=O)N[C@H]1C[C@H]2CC[C@]1(CS(=O)(=O)N1CCC3(CCc4ccccc43)CC1)C2(C)C` were 7.5 µM, 0.048 µM and 2.9 µM.
As for `CC1CCC(=O)N1[C@H]1C[C@H]2CC[C@]1(CS(=O)(=O)N1CCC3(CCc4ccccc43)CC1)C2(C)C` (some centres not stated), the results for the IC50 at Vasopressin V2 receptor, at Oxytocin receptor and on Vasopressin V1 receptor were 9.3 µM, 0.18 µM and 3.5 µM, respectively.
Taken in the same sequence, the figures for `CC1(C)[C@@H]2CC[C@@]1(CS(=O)(=O)N1CCC3(CCc4ccccc43)CC1)[C@@H](N1C(=O)CN(Cc3nn[nH]n3)C1=O)C2` were 4.4 µM, 0.049 µM and 2 µM.
For `CC1(C)[C@@H]2CC[C@@]1(CS(=O)(=O)N1CCC3(CCc4ccccc43)CC1)[C@@H](NC(=O)Cc1ccccn1)C2`, in that order: 6.5 µM, 0.095 µM and 3.9 µM.
Consider `CC1(C)[C@@H]2CC[C@@]1(CS(=O)(=O)N1CCC3(CCc4ccccc43)CC1)[C@@H](N1C(=O)CC(CCC(=O)O)C1=O)C2` (some centres not stated), for which the IC50 on Vasopressin V2 receptor is 6.6 µM; on Oxytocin receptor, 0.042 µM; on Vasopressin V1 receptor it was 2.1 µM.
Take `CC1(C)[C@@H]2CC[C@@]1(CS(=O)(=O)N1CCC3(CCc4ccccc43)CC1)[C@@H](NC(=O)[C@H](N)Cc1c[nH]cn1)C2`: the IC50 is 5.5 µM at Vasopressin V2 receptor, 0.045 µM at Oxytocin receptor and 1.5 µM on Vasopressin V1 receptor.
As for `CC1(C)[C@@H]2CC[C@@]1(CS(=O)(=O)N1CCC3(CCc4ccccc43)CC1)[C@@H](N1C(=O)NC(CC(=O)Nc3nn[nH]n3)C1=O)C2` (some centres not stated), the IC50 at Vasopressin V2 receptor came out at 6.7 µM; on Oxytocin receptor, 0.03 µM; at Vasopressin V1 receptor, 3.7 µM.
For `CC1(C)[C@@H]2CC[C@@]1(CS(=O)(=O)N1CCC3(CCc4ccccc43)CC1)[C@@H](N1CCNC1=O)C2`, in that order: greater than 3 µM, 0.1 µM and greater than 0.3 µM.
As to `CC1(C)[C@@H]2CC[C@@]1(CS(=O)(=O)N1CCC3(CCc4ccccc43)CC1)/C(=N\O)C2`, the IC50 was found to be 13 µM at Vasopressin V2 receptor, 0.45 µM on Oxytocin receptor and 3.2 µM on Vasopressin V1 receptor.
Taken in the same sequence, the figures for `CC1(C)[C@@H]2CC[C@@]1(CS(=O)(=O)N1CCC3(C=Cc4ccccc43)CC1)C(=O)C2` were greater than 10 µM, 1.8 µM and greater than 10 µM.
Taken in the same sequence, the figures for `CC1(C)[C@@H]2CC[C@@]1(CS(=O)(=O)N1CCC3(CCc4ccccc43)CC1)[C@@H](NC(=O)Cn1ccnc1)C2` were 10 µM, 0.12 µM and 16 µM.
Taken in the same sequence, the figures for `Cn1cnc(CC(=O)N[C@H]2C[C@H]3CC[C@]2(CS(=O)(=O)N2CCC4(CCc5ccccc54)CC2)C3(C)C)c1` were 9.4 µM, 0.065 µM and 4.5 µM.
Turning to `CC1(C)[C@@H]2CC[C@@]1(CS(=O)(=O)N1CCC3(CCc4ccccc43)CC1)[C@@H](N1C(=O)NC(CCC(N)=O)C1=O)C2` (some centres not stated), the half-maximal inhibitory concentration (IC50) on Vasopressin V2 receptor was determined as 0.57 µM; at Oxytocin receptor, 0.0032 µM; at Vasopressin V1 receptor it was 0.16 µM.
For `CC1(C)[C@@H]2CC[C@@]1(CS(=O)(=O)N1CCC3(CCc4ccccc43)CC1)[C@@H](NC(=O)[C@H](N)CCS(C)(=O)=O)C2`, in that order: 12 µM, 0.045 µM and 5.2 µM.
With `CC1(C)[C@H]2CC[C@]1(CS(=O)(=O)N1CCC3(CCc4ccccc43)CC1)[C@H](NC(=O)Cc1c[nH]cn1)C2`, the figures for the IC50 on Vasopressin V2 receptor, on Oxytocin receptor and on Vasopressin V1 receptor were greater than 3 µM, 1.2 µM and greater than 3 µM, respectively.
`CC(C)[C@@H](N)C(=O)N[C@H]1C[C@H]2CC[C@]1(CS(=O)(=O)N1CCC3(CCc4ccccc43)CC1)C2(C)C`: the IC50 was greater than 3 µM at Vasopressin V2 receptor, 0.11 µM at Oxytocin receptor and 3 µM at Vasopressin V1 receptor.
Taken in the same sequence, the figures for `CC1(C)[C@@H]2CC[C@@]1(CS(=O)(=O)N1CCC3(CCc4ccccc43)CC1)[C@@H](N1C(=O)CN(CC(=O)Nc3ncc[nH]3)C1=O)C2` were 0.74 µM, 0.0059 µM and 0.5 µM.
Consider `CC1(C)[C@@H]2CC[C@@]1(CS(=O)(=O)N1CCC3(C=Cc4ccccc43)CC1)[C@@](O)(CNC(=O)c1ccncc1)C2`, for which the IC50 was 10 µM on Vasopressin V2 receptor, 0.18 µM at Oxytocin receptor and 1.2 µM on Vasopressin V1 receptor.
Taken in the same sequence, the figures for `CC1(C)[C@@H]2CC[C@@]1(CS(=O)(=O)N1CCC3(CCc4ccccc43)CC1)[C@@H](NC(=O)CN1CC[C@H](N)C1=O)C2` were 8.4 µM, 0.061 µM and 2.7 µM.
For `Cn1cnc(CC(=O)NC(CCS(C)(=O)=O)C(=O)N[C@H]2C[C@H]3CC[C@]2(CS(=O)(=O)N2CCC4(CCc5ccccc54)CC2)C3(C)C)c1` (some centres not stated), in that order: 0.49 µM, 0.0007 µM and 1.2 µM.
On to `CC(=O)NC[C@@]1(O)C[C@H]2CC[C@]1(CS(=O)(=O)N1CCC3(C=Cc4ccccc43)CC1)C2(C)C`, for which the IC50 at Vasopressin V2 receptor is 10 µM; at Oxytocin receptor, 0.13 µM; at Vasopressin V1 receptor, greater than 1 µM.
For `CC1(C)[C@@H]2CC[C@@]1(CS(=O)(=O)N1CCC3(CCc4ccccc43)CC1)[C@@H](N1C(=O)NC(CNc3n[nH]c(N)n3)C1=O)C2` (some centres not stated), in that order: 0.45 µM, 0.0067 µM and 0.12 µM.
For `CC1(C)[C@@H]2CC[C@@]1(CS(=O)(=O)N1CCC3(CCc4ccccc43)CC1)[C@@H](N1C(=O)CNC1=O)C2`, in that order: 2.1 µM, 0.018 µM and 1.1 µM.
As for `CC1(C)[C@@H]2CC[C@@]1(CS(=O)(=O)N1CCC3(C=Cc4ccccc43)CC1)[C@@](O)(CNC(=O)Cc1ccccn1)C2`, the IC50 at Vasopressin V2 receptor came out at 4.7 µM; at Oxytocin receptor, 0.081 µM; at Vasopressin V1 receptor, 0.83 µM.
In the case of `CC1(C)[C@@H]2CC[C@@]1(CS(=O)(=O)N1CCC3(CCc4ccccc43)CC1)[C@H](NC(=O)Cc1c[nH]cn1)C2`, the values for the IC50 at Vasopressin V2 receptor, on Oxytocin receptor and on Vasopressin V1 receptor were 13 µM, 0.83 µM and 5.1 µM, respectively.
In the case of `CC1(C)[C@@H]2CC[C@@]1(CS(=O)(=O)N1CCC3(CCc4ccccc43)CC1)[C@@H](N1C(=O)CCC1C(=O)O)C2` (some centres not stated), the concentration for half-maximal inhibition (IC50) was greater than 3 µM on Vasopressin V2 receptor, 0.27 µM on Oxytocin receptor and greater than 3 µM at Vasopressin V1 receptor.
In the case of `CC1(C)[C@@H]2CC[C@@]1(CS(=O)(=O)N1CCC3(CCc4ccccc43)CC1)[C@@H](N1C(=O)NC(CC(=O)O)C1=O)C2` (some centres not stated), the half-inhibitory concentration (IC50) at Vasopressin V2 receptor stood at 4.1 µM; at Oxytocin receptor it was 0.05 µM; on Vasopressin V1 receptor, 1.9 µM.

The record behind these values is ChEMBL document CHEMBL1126550, “Nanomolar-affinity, non-peptide oxytocin receptor antagonists” (J Med Chem, 1993).
